Laboratory results reported in ChEMBL document CHEMBL1667727, “Sesquiterpenes from Chloranthus japonicus” (J Nat Prod, 2011).

Tests used:
Format in all cases: functional, cell-based
HepG2 = experiment: Cytotoxicity against human HepG2 cells by MTT assay
In short: (§1)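 In vitro cytotoxicity testing against a panel of eight cultured human tumor lines. Tissue origins: Lovo (colorectal cancer), Hepg2 (hepatoma), OSRC-2 (renal carcinoma), A549 (lung epithelial carcinoma), SKOV3 (ovarian carcinoma), HeLa (cervical cancer), MCF-7 (breast cancer) and SGC-7901 (gastric adenocarcinoma).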

OS-RC-2 = experiment: Cytotoxicity against human OS-RC2 cells by MTT assay; in short: as §1
A549 = experiment: Cytotoxicity against human A549 cells by MTT assay; in short: as §1
SK-OV-3 = experiment: Cytotoxicity against human SKOV3 cells by MTT assay; in short: as §1
HeLa = experiment: Cytotoxicity against human HeLa cells by MTT assay; in short: as §1
MCF7 = experiment: Cytotoxicity against human MCF7 cells by MTT assay; in short: as §1
SGC-7901 = experiment: Cytotoxicity against human SGC7901 cells by MTT assay; in short: as §1
LoVo = experiment: Cytotoxicity against human LoVo cells by MTT assay; in short: as §1

Measured: IC50

CC1=C2C[C@@H]3[C@@](C)(C[C@]2(O)OC1=O)[C@H](O)CC[C@@]3(C)O [CHLORAEUDOLIDE]
> 10 µM: all assays above

CC1=C2[C@H](O)C3=C(C=O)[C@H]4C[C@H]4[C@]3(C)C[C@@H]2OC1=O [CHLORAJAPOLIDE A]
> 10 µM: all assays above

CC1=C2[C@@H]3O[C@H](O)C4=C3[C@@](C)(C[C@@H]2OC1=O)[C@@H]1C[C@H]41 [CHLORAJAPOLIDE B]
> 10 µM: all assays above

CC1=C2CC3=C(CO)[C@H]4C[C@H]4[C@]3(C)C[C@@H]2OC1=O [CHLORAJAPOLIDE C]
> 10 µM: all assays above

CC1=C2C[C@@H]3[C@@](C)(C[C@@H]2OC1=O)[C@@H]1C[C@@H]1[C@]3(O)CO [CHLORAJAPOLIDE D]
> 10 µM: all assays above

CO[C@@]12OC(=O)C(CO)=C1C[C@H]1[C@H](COC(C)=O)[C@H]3C[C@H]3[C@]1(C)[C@@H]2O [CHLORAJAPOLIDE E]
> 10 µM: all assays above

C/C=C(\C)C(=O)OC[C@@]1(O)C2[C@@H](O)C3=C(COC(=O)CCC(=O)OC)C(=O)O[C@@]34[C@@H]3C5=C(C[C@H]4[C@@]2(C)[C@@H]2C[C@@H]21)[C@H]1C[C@H]1[C@]5(C)[C@@H](O)C(=O)/C3=C(/C)C(=O)OC (some centres undefined) [CHLORAJAPONOL]
> 10 µM: all assays above

C=C1[C@H]2C[C@H]2[C@]2(C)C[C@]3(O[C@@H]4O[C@H](CO)[C@@H](O)[C@H](O)[C@H]4O)OC(=O)C(C)=C3C[C@@H]12 [CHLORAJAPOSIDE]
> 10 µM: all assays above
